Most compounds without a hit are left out; they make up all but 3.4% or so of the library.
MC4R barr agon – agonists of human melanocortin 4 receptor (MC4R) beta-arrestin; P32245; activation, % at 8.9 µM; 360,000 tested, 0.98% active; U2OS MC4R beta-arrestin complementation, luminescence; percent of melanotan II response, DMSO zero;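 active means activation above a per-plate cutoff, the mean activation of sample wells on that plate plus 3 SD, cut at about 8% in these data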
Target sequence (P32245 whole entry, looked up): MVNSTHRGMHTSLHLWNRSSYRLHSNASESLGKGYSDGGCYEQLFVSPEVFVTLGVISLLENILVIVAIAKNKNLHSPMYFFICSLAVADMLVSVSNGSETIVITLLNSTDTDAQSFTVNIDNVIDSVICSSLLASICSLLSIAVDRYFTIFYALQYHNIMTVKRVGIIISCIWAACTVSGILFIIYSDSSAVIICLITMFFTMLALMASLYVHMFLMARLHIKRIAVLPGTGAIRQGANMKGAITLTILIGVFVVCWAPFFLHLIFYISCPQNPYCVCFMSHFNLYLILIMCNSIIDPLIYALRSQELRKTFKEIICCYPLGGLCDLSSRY
TMEM16A inh – inhibitors of mouse TMEM16A calcium-activated chloride channel; Q8BHY3; 310,000 tested, 1.2% active; HEK293 TMEM16A/YFP iodide influx fluorescence, ionomycin; AID 588511; normalized B-score (activity score, 25-100; higher = stronger inhibition) at 10 µM;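 active means ratio plate-corrected score three or more library SD toward inhibition, starting fluorescence score within five deviations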;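 further: score derived from kinetic fluorescence span divided by baseline fluorescence per well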
MC4R antagonist – human MC4R antagonism in cAMP assay | MC4R-expressing cells, MTII-stimulated cAMP, LANCE TR-FRET | AID 540295 | 360,000 tested, 0.48% active | P32245 | inhibition, % at 6.5 µM;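 active means inhibition above its plate's cutoff, the mean of tested wells on that plate plus 3 SD, cut at about 29% in these data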;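 further: 0% = Melanotan II alone and 100% = Melanotan II plus saturating MCL0020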
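material = U2OS cells stably expressing human melanocortin 4 receptor (MC4R) | also added = Melanotan II challenge | dosing = single nominal compound dose of 6.5 µM | detection = TR-FRET with Eu-cAMP and labeled anti-cAMP, 671 nm | replication = singlicate | timing = compound 30 min, challenge 1 h, detection 1 h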
m5-HT2A agonist – agonists of mouse serotonin 5-HT2A receptor (HTR2A). CHO-K1 mHTR2A beta-arrestin complementation, luminescence; percent of 30 µM serotonin response. activation, % at 7.6 µM. 360,000 tested, 0.66% active;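 active means activation above a run cutoff, the mean activation of all tested compounds plus 3 SD, cut at about 14% in these data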;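 further: 0% = plate median of compound wells and 100% = 30 µM serotonin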
ANO1 activ – activates or potentiates the mouse TMEM16A chloride channel; Q8BHY3; HEK293 TMEM16A/YFP-H148Q/I152L, iodide quench fluorescence; stronger effect = lower value; B-score at 10 µM; 340,000 tested, 0.3% active;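 active means fluorescence-ratio B-score plate-corrected deviation score at least 3 library SD below zero, with starting fluorescence score within 5 deviations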;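 further: channel opened by trigger with iodide after compound preincubation; score built on the fluorescence ratio of max minus min over baseline; more negative score means more quench and so TMEM16A activation or potentiation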
beta cell repl – inducers of beta-cell replication in MIN6 cells; MIN6 cells proliferation, ATPlite luminescence, 48 h; cells starved in 0.2% serum; 100% = growth in 10% serum; proliferation, % at 10 µM; 330,000 tested, 0.29% active; AID 2380;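 active means compounds whose signal lies at least 3.5 SD above the mean of all wells on their plate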;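 further: 0% = DMSO-treated cells in low-serum medium and 100% = 10% serum control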
MOR ag counter – activates human mu opioid receptor in HTR2A counterscreen | shares compounds with m5-HT2A agonist | U2OS OPRM1 beta-arrestin PathHunter, luminescence; DMSO 0%, DAMGO 9.3 µM 100% | activation, % at 9.3 µM | 2,300 tested, 5.3% active | AID 624380;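 active means mean activation above the mean of DMSO-only wells plus 3 SD, cut at about 0.5% in these data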
HTR2A ag conf – confirmation of mouse HTR2A serotonin receptor agonists; shares compounds with m5-HT2A agonist; activation, % at 7.6 µM; CHO-K1 PathHunter beta-arrestin recruitment, luminescence; DMSO 0%, 30 µM serotonin 100%; 2,300 tested, 19% active;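 active means mean activation across triplicates above the hit threshold derived in the original primary screen, cut at about 15% in these data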
Numbers without * were called inactive; i = inactive; nt = not tested or not shown.

SMILES	MC4R barr agon	TMEM16A inh	MC4R antagonist	m5-HT2A agonist	ANO1 activ	beta cell repl	MOR ag counter	HTR2A ag conf
COc1ccc(Br)cc1CN1CCN(C(=O)c2ccco2)CC1	-1	i	9	-2	i	2	nt	nt
COc1ccccc1N(C)S(=O)(=O)c1ccc(C(=O)Nc2nc(C)c(C(C)=O)s2)cc1	-4	nt	8	18*	i	0	0	-2
Cc1ccc(-c2nnc3sc(CCc4ccccc4)nn23)cc1	1	i	8	-3	i	-4	nt	nt
CCCCn1c(N)c(N(CCOC)C(=O)c2ccc(C)c(S(=O)(=O)N3CCCCC3)c2)c(=O)[nH]c1=O	-1	i	22	-3	i	-3	nt	nt
N#Cc1ccc(CN2CCN(C(=O)c3cc(C4CC4)nn3-c3ccccc3)CC2)cc1	1	nt	6	-18	i	-1	nt	nt
CCOc1ccc(/C=N/N2C(C)CCCC2C)cc1 (centres undefined)	-2	i	-1	17*	i	-5	-1	-2
CCCCc1nnc(NC(=O)CSc2nc(=O)cc(N)n2-c2ccccc2)s1	-1	i	6	16*	i	1	-1	-2
COc1ccc(S(=O)(=O)NCC(c2ccc3c(c2)OCO3)N2CCN(c3ccccc3)CC2)cc1 (centres undefined)	-4	i	9	18*	i	-5	0	66*
Cc1c(NC(=O)c2ccccc2NC(=O)COc2ccccc2)cccc1C(=O)O	-3	i	5	17*	i	1	0	0
Cc1cc(C)c(OCC(=O)NCC2COc3ccccc3O2)c(C)c1 (centres undefined)	1	nt	5	24*	i	-2	0	17*
COc1ccc(CCNC(=O)CC(C)S(=O)(=O)c2ccc3c(c2)NC(=O)CO3)cc1OC (centres undefined)	-3	i	11	15*	i	-1	0	-4
COc1ccc(CN2CCN(C(=O)c3ccco3)CC2)cc1OCc1ccccc1	1	i	-2	19*	i	-4	-1	74*
O=C(CCc1n[nH]c(=O)[nH]c1=O)N1CCCCC1	-2	i	-2	16*	i	-1	0	-1
COc1ncc(-c2ccc3c(c2)S(=O)(=O)c2cccc(C(=O)O)c2C3=O)cn1	0	nt	0	18*	i	0	-1	-3
COCC(C)n1c(C)cc(C(=O)COC(=O)c2cnc(Cl)c(Cl)c2)c1C (centres undefined)	-2	nt	13	15*	i	-3	0	-2
Cc1ccc(C)c(C(=O)NCCN(C)C)c1	-2	i	-6	3	i	-2	nt	nt
CC1(C(=O)NCC2CC2)Cc2c(-c3cccc(C(N)=O)c3)ccnc2O1 (centres undefined)	-1	nt	4	14*	nt	nt	-1	-1
Cc1ccsc1CN1CCN(c2ccccn2)CC1	-2	i	4	35*	i	-1	-1	98*
COc1ccc(C2CC(c3ccc4ccccc4c3)=NN2C(=O)COC(=O)C2CCC(=O)N2)cc1 (centres undefined)	-1	i	0	15*	i	-2	0	-1
COc1ccccc1-c1noc(-c2ccccc2)n1	0	i	3	18*	i	-4	0	-4
COc1cc(CN(C)c2ncnc3sccc23)ccc1OC(F)F	1	i	-7	3	i	-1	nt	nt
COCCCN(C(=O)Cc1csc(-c2cccc(Cl)c2)n1)c1c(N)n(Cc2ccccc2)c(=O)[nH]c1=O	-4	i	10	5	i	1	nt	nt
Nc1ncnc2[nH]c(=S)[nH]c12	-2	nt	1	17*	i	nt	0	0
Cc1cc(O)c2c(CN3CCN(Cc4ccccc4)CC3)cc(=O)oc2c1	0	i	10	20*	i	2	0	18*
O=C(CN1C(=O)c2cccnc2Oc2ccc(Cl)cc21)N1CCOCC1	-1	i	1	14*	i	-1	0	2
SMILES	MC4R barr agon	TMEM16A inh	MC4R antagonist	m5-HT2A agonist	ANO1 activ	beta cell repl	MOR ag counter	HTR2A ag conf
Cc1cccc(C)c1OCC(=O)Nc1ccccc1C(=O)N1CCOCC1	1	i	1	25*	i	-4	-1	1
CC1CCCCN1C(=O)c1cc(-c2ccc3c(c2)OCO3)on1 (centres undefined)	0	i	3	0	i	-2	nt	nt
CCCn1nc(C(=O)Nc2nc(-c3ccccn3)cs2)c2ccccc2c1=O	-1	nt	-2	23*	i	-5	0	-5
COc1ccc(OC)c(NC(=S)N(CCc2c(C)[nH]c3ccc(C)cc23)Cc2cccs2)c1	2	i	12	20*	i	-5	-1	4
CC(C)C[C@H]1CN=C(N(C)C)N1CC(C)C	-1	nt	6	24*	i	2	-1	-2
COC(=O)Cc1ccc(NC(=S)N2CCN(c3cccc(O)c3)CC2)cc1	0	i	-7	24*	i	-1	0	3
COc1cc(/C=C2\SC(=O)N(CCNC(=O)c3c(C)noc3C)C2=O)cc(OC)c1OC	1	nt	-9	21*	i	-5	0	-2
CC1(C)C[C@H]2C3=CCC4[C@@]5(C)CC[C@H](O[C@@H]6O[C@H](C(=O)O)[C@@H](O)[C@H](O)[C@H]6O)[C@@](C)(CO)C5CC[C@@]4(C)[C@]3(C)C[C@H](O)[C@@]2(CO)[C@@H](O)[C@@H]1O (some centres undefined)	0	nt	19	-1	i	1	nt	nt
CC1CCN(C(=O)C(NS(=O)(=O)c2cccc3nsnc23)C(C)C)CC1 (centres undefined)	-2	i	7	8	i	2	nt	nt
CC(=O)Nc1ccc(S(=O)(=O)NN=CCCc2ccccc2)cc1	-2	nt	4	0	i	nt	nt	nt
CCCOc1ccc(C(=O)c2ccccc2C(=O)O)cc1OCCC	2	i	7	11	i	-5	nt	nt
O=C(Nc1oc2ccccc2c(=O)c1-c1ccc2c(c1)OCO2)c1ccco1	0	nt	5	14*	nt	nt	-1	-4
Cc1ccc(-c2ccnc(=S)[nH]2)cc1	0	i	5	15*	i	-4	-1	1
CCOCCn1c(=O)c2c(nc3n2CC(C)CN3CCc2ccccc2)n(C)c1=O (centres undefined)	-4	i	8	15*	i	-1	0	-1
Cc1cccc(-c2cc(NC=O)c3ncc(-c4cccc(C(=O)N(C)C)c4)n3c2)c1	2	nt	-10	-1	nt	nt	nt	nt
O=P(Cc1cc(Br)cc(Br)c1OCCO)(c1ccccc1)c1ccccc1	0	i	-3	2	i	-1	nt	nt

Screening results as filed in PubChem BioAssay.
